From article PMC12707241 (RSC Chemical Biology, 2025)
Where two headings read alike, the source gives them in different places.

Key:
HEK293 cells = assay: Intracellular NAD+ level, HEK293 cells; format: cell-based, human; settings: HEK293, 1 mM, 6 h
How it was run: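 HEK293 cells (DMEM, 10% FBS, 37 °C, 5% CO2) incubated with 1 mM NR or NARH for 6 h. Harvested, counted by hemocytometer, pelleted, and extracted in ice-cold 7% perchloric acid (three vortex/ice-sonication cycles). NAD+ measured by enzymatic cycling assay. Three independent experiments ± SD; Student's t-test.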

SIRT5 [1] = settings: cited from earlier work
SIRT5 [2] = settings: cited from earlier work; remark: listed apart in the source
[3] = physiological NAM concentrations

SMILES | intracellular NAD+ content (HEK293 cells) | effect on deacetylase activity of SIRT5 (SIRT5 [1]) | effect on desuccinylase activity of SIRT5 (SIRT5 [2]) | effect on deacetylase activity of SIRT5 (SIRT5 [1]; [3]) | effect on desuccinylase activity of SIRT5 (SIRT5 [2]; [3])
NC(=O)c1ccc[n+]([C@@H]2O[C@H](CO)[C@@H](O)[C@H]2O)c1 [NR, nicotinamide riboside] | nearly two-fold increase | selectively activates | negligible changes |  | 
NC(=O)c1cccnc1 [NAM, nicotinamide] |  |  |  | negligible changes | potently inhibit
